MPTP inh = permeability transition pore inhibition; isolated mouse mitochondria, Ca2+ swelling absorbance, 30 min; inhibition, % at 10 µM; actives 1.4% (n = 360,000); AID 602449;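 active = inhibition of 50% or more, scaled per plate between neutral and stimulator controls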;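 also: 0% = DMSO wells given calcium and 100% = 1 mM EGTA wells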
TAAR1 ag = human TAAR1 agonism | Q96RJ0 | CHO RD-HGA16 TAAR1, Fluo-8 calcium fluorescence; vehicle wells 0%, saturating PEA agonist 100% | activation, % at 3 µM | actives 0.99% (n = 360,000) | AID 624467;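 active = activation above the mean activation of all test compounds in the run plus 3 SD, cut at about 38% in these data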
Target sequence (Q96RJ0 whole entry, looked up): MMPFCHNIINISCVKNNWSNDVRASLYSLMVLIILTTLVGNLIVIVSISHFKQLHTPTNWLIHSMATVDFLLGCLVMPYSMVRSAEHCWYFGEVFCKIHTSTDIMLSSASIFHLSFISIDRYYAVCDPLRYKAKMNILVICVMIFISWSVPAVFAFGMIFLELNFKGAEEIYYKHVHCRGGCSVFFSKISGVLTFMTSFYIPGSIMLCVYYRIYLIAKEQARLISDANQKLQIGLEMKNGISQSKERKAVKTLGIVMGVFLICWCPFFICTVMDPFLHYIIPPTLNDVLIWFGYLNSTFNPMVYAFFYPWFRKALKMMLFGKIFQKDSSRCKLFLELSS
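System: CHO-derived RD-HGA16 cells with stable Gα16 and human TAAR1. Times: 17-24 h plating, Fluo-8 75 min 37 °C, 30 min RT. Measured by: calcium-sensitive Fluo-8 signal, excitation 470-495, emission 515-575 nm. Read-out basis: % activation relative to PEA EC100 response. Control set: DMSO and PEA EC100. Repeats: no replicates (n 1).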
TAAR1 antagonist = human TAAR1 antagonism; Q96RJ0; CHO RD-HGA16 TAAR1, Fluo-8 calcium fluorescence, antagonist; inhibition, % at 3 µM; actives 1.5% (n = 360,000); AID 624466;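 active = inhibition above a per-plate cutoff, the mean inhibition of test compounds on that plate plus 3 SD, cut at about 49% in these data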;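 also: 0% = DMSO plus EC80 beta-PEA response and 100% = DMSO alone without agonist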
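Test system – hTAAR1-expressing CHO RD-HGA16 cells, Gα16-coupled · Reagent – β-PEA at EC80 concentration, post-compound challenge · Compound dosing – 3 µM, single point · Timing – 140 s kinetic read after compound, 140 s after agonist · Detection – Fluo-8 intracellular calcium dye fluorescence, real-time kinetic reads · Control set – DMSO and EC80 PEA controls · Repeats – n of 1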
DAGLB inh = diacylglycerol lipase beta (human) inhibition; HEK293T DAGLB membrane lysate, EnzChek fluorogenic substrate; actives 0.059% (n = 340,000); AID 504411; Q8NCG7; inhibition, % at 5.17 µM; in the data active = inhibition above about 34%;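 also: 0% = enzyme with vehicle and 100% = wells lacking enzyme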
GPR7 antagonist = antagonists of human GPR7 (neuropeptides B/W receptor 1); inhibition, % at 4.4 µM; P48145; AID 1861; actives 1.1% (n = 290,000); GPR7-expressing cells, fluorescence antagonist assay; in the data active = inhibition above about 16%, passing the limit was not always enough;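 also: cells stimulated with the agonist NPW; 0% = agonist with vehicle and 100% = vehicle without agonist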
Target sequence (P48145 whole entry, looked up): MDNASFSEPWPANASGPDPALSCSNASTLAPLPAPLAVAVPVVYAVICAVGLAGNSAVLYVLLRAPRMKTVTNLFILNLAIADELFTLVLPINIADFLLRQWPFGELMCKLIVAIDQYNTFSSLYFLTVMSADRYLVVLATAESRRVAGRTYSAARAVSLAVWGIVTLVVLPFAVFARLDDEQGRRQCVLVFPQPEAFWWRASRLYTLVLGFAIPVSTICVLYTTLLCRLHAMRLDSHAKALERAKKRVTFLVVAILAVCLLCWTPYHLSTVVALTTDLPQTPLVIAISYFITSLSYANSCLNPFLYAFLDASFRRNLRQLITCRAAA
MPTP counter = mitochondrial membrane potential, counter-screen. actives 78% (n = 5,000). shares compounds with MPTP inh. isolated mitochondria, Rhodamine 123 fluorescence. inhibition, % at 10 µM; in the data active = inhibition above about 22%;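 also: 0% = DMSO vehicle and 100% = positive control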
MPTP abs DR = dose response confirmation of mitochondrial permeability transition pore inhibitors. shares compounds with MPTP inh. isolated mitochondria swelling, absorbance. IC50, µM. actives 58% (n = 780). AID 651561; in the data active = IC50 below about 20 µM
MPTP cs DR = active in counter-screen for permeability transition pore inhibitors. shares compounds with MPTP inh. isolated mitochondria counterscreen, fluorescence read-out. IC50, µM. actives 49% (n = 780). AID 651564; in the data active = IC50 below about 80 µM
* marks the source's active call; other numbers are inactive results; i = inactive; nt = no result shown; + = active, no number. Most compounds without a hit are left out; they make up all but 4% or so of the library.

SMILES	MPTP inh	TAAR1 ag	TAAR1 antagonist	DAGLB inh	GPR7 antagonist	MPTP counter	others
CCCCCn1c(N)c(-c2nc3ccccc3s2)c2c([N+](=O)[O-])nn(C)c(=O)c21	104*	nt	nt	0	12	-1	MPTP abs DR=i;MPTP cs DR=<2.5*
CCC(C)c1ccccc1NC(=O)c1cc2cccc([N+](=O)[O-])c2[nH]1 (stereo unspecified)	61*	-3	15	nt	1	66*
Cc1cc(C)c(CN2CCN(C(=O)Cn3cnc4c(NCc5ccccc5)ncnc43)CC2)c(C)c1	80*	-2	-9	-1	nt	84*
COc1ccccc1C(=O)NCC(=O)N/N=C(\C)Cc1ccccc1	0	1	-7	5	21	nt
CCOC(=O)/C=C/C(=O)Nc1cc(S(=O)(=O)Nc2ccc(OC)cc2)ccc1N1CCOCC1	57*	0	-1	-2	nt	70*
CC(=O)c1c(C)[nH]c(C(=O)OCC(=O)Nc2ccc(Cl)cc2[N+](=O)[O-])c1C	91*	10	35	2	-6	93*
CCOc1ccc(OCC)c(NC(=O)CSc2nc3cccnc3n2C)c1	9	4	6	-3	-7	nt
CCCCn1c(N)c(N(CCOC)C(=O)CCNC(=O)c2ccc(Br)cc2)c(=O)[nH]c1=O	-2	4	-21	1	nt	nt
O=C(NCCN1CCC(n2c(=O)[nH]c3ccccc32)CC1)c1c(F)cccc1F	1	2	-3	nt	nt	nt
CCOC(=O)Cc1csc(NC(=O)c2ccc(C)cc2)n1	-2	2	24	-12	9	nt
Cc1cc(C)cc(CC(=O)N2CCC2(C)C(=O)NS(=O)(=O)Cc2ccccc2)c1 (stereo unspecified)	1	0	-13	nt	nt	nt
O=C(Nc1ccc2c(c1)CN(C(=O)Nc1ccc(F)cc1)CC2)c1ccccn1	3	9	41	-2	nt	nt
O=C(NNC(=S)Nc1ccc(Cl)c(Cl)c1)c1cccc([N+](=O)[O-])c1	70*	1	7	nt	2	52*
Cc1ccc(-c2csc(NC(=O)CSc3nc(C)cs3)n2)cc1	70*	10	19	-20	-3	56*
O=C(Nc1ccc([N+](=O)[O-])cc1)C(c1ccccc1)c1ccccc1	82*	8	5	-3	nt	108*
Nc1nc2ccc(Cl)cc2cc1C(=O)NCCc1ccc(O)cc1	1	26	-19	nt	nt	nt
CCCCCCCCN1C(=O)[C@@H](CC(=O)NCc2cccc3ccccc23)C[C@@]2(C(=O)OC)C1=C[C@H](C(C)(C)C)O[C@@H]2C	nt	15	-13	nt	nt	nt
O=[N+]([O-])c1ccc2c(c1N1CCCCC1)=NC1(CCCCC1)[N+]=2[O-]	58*	10	-4	2	-17	36*
O=C(NCCNc1ccnc2cc(Cl)ccc12)c1ccccc1F	75*	6	11	0	-12	57*
N#Cc1c(NC(=S)NC(=O)Cc2cccs2)sc2c1CCCCC2	84*	13	5	-3	-16	74*
COc1ccc(-n2c(-c3ccc(Cl)cc3)c[n+]3c2CCCCC3)cc1	1	0	-28	0	4	nt
Cc1ccccc1S(=O)(=O)N1C(c2ccc(Cl)c(Cl)c2)CC=C(C(=O)O)C1c1cccc(Br)c1 (stereo unspecified)	0	-2	21	nt	nt	nt
Cc1cccc(NC(=O)c2n[nH]c([N+](=O)[O-])c2Br)c1C	87*	5	-12	8	0	86*
Cc1nc2ccc(F)cc2cc1C(=O)Nc1ccc(Cl)c(Cl)c1	93*	5	-4	-1	2	82*
CCCC(=O)N1CCCC1(C)C(=O)NCc1ccc(SC)cc1 (stereo unspecified)	0	-1	0	nt	nt	nt
SMILES	MPTP inh	TAAR1 ag	TAAR1 antagonist	DAGLB inh	GPR7 antagonist	MPTP counter	others
COc1ccc(NC(=O)Nc2ccc(C)cc2OC(F)F)cc1OC	52*	5	7	-1	-14	36*
CN(C)CCn1c(=N)n(CC(O)c2ccc(Cl)c(Cl)c2)c2ccccc21 (stereo unspecified)	-4	3	-5	0	17	nt
O=C(OCC(=O)N(CCc1ccccc1)Cc1ccccc1)c1ccccc1O	1	4	48	-11	nt	nt
O=C(/C=C/c1cn(CC(O)CN2CCCCCC2)c2ccccc12)c1cccs1 (stereo unspecified)	80*	5	0	-2	2	-21
CCCCCc1cc(O)c2c(C)cc(=O)oc2c1	86*	23	-14	-4	2	79*
Cc1c(C(c2cccc([N+](=O)[O-])c2O)c2c(C)n(C)n(-c3ccccc3)c2=O)c(=O)n(-c2ccccc2)n1C	-4	2	-11	2	-9	nt
COc1ccccc1C(=O)NC1CCCCN(C)C1=O (stereo unspecified)	nt	0	4	nt	nt	nt
Cc1ccc(-n2cc(-c3ccccc3)c3c(N4CCN(C)CC4)ncnc32)cc1	0	9	27	0	18	nt
COc1cccc(C(C[N+](=O)[O-])c2c(C)[nH]n(-c3ccccc3)c2=O)c1 (stereo unspecified)	1	3	-18	3	10	nt
O=C(CSc1nc2nc(-c3cccs3)cc(C(F)(F)F)c2c(=O)[nH]1)Nc1ccc(F)c(F)c1	76*	7	3	22	-8	50*
O=C(Nc1ccc(Cl)cc1)N(Cc1nc2ccccc2c(=O)[nH]1)Cc1cccs1	11	15	33	2	-7	nt
CCCc1cc(=O)oc2cc(C)cc(OC(=O)c3ccco3)c12	84*	6	20	-1	-3	88*
CC(=O)c1ccc(N2CCC(c3cc(-c4ccc(Cl)cc4Cl)n[nH]3)CC2)c([N+](=O)[O-])c1	74*	36	20	9	15	68*
CCOC(=O)c1[nH]c(C)c(/C(O)=C2\C(=O)C(=O)N(CCN3CCOCC3)C2c2cccs2)c1C (stereo unspecified)	+	2	-4	-1	-2	1
C=CCn1c(SCN2C(=O)c3ccccc3C2=O)nc2ccc(Cl)cc2c1=O	90*	0	15	-4	-16	90*
C[C@@H]1ON(C)[C@H]2C[C@H]3c4cc(-c5cccc(Cl)c5)ccc4CCN3C[C@@H]12	nt	0	-15	nt	nt	nt
O=C(Nc1ccc(F)cc1)Nc1nnc(COc2ccccc2F)s1	83*	34	30	1	-12	83*
N#Cc1c(-c2ccc(Br)cc2)cc(-c2cccnc2)nc1N	-3	-1	1	-1	0	nt
Cc1ccc(NC(=S)NCc2ccc(Cl)cc2)c(OC(F)F)c1	62*	5	36	-4	1	97*
Cn1c(=O)n(C)c2cc([N+](=O)[O-])c(N3CCN(S(=O)(=O)c4ccc(C(C)(C)C)cc4)CC3)cc21	54*	3	15	3	-4	71*

Screening data (PubChem)
